How the values were obtained:
Gamma-secretase [1] = test: Inhibition of gamma secretase C100Flag cleavaging activity in HeLa cell membranes assessed as M-amyloid beta-40 production by cell free assay; design: species or system Homo sapiens
Summary of the method: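 IC50 taken as the geometric mean of at least two experiments, each run with six data points.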

Gamma-secretase [2] = test: Inhibition of gamma secretase activity in human H4 cells transfected with APP695 mutant assessed as beta amyloid(1-40) production by whole cell assay; type: cell-based
Summary of the method: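 Cells were plated at about 30,000 per well and left to attach for about 6 h at 37 °C. They were then washed to clear secreted Aβ and given fresh medium containing compound for overnight incubation at 37 °C. Secreted Aβ in the harvested medium was measured by immunoassay. IC50 is the geometric mean of at least two experiments, six data points each.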

IC50 (Gamma-secretase [1]) | IC50 (Gamma-secretase [2]) | Structure (SMILES)
9 nM | 7.49 nM | CCC[C@H](NC(=O)[C@@H](O)C(C)C)C(=O)Nc1ncc([C@H](C)CCCC(C)(C)OC)s1
4 nM | 0.7 nM | CCC[C@H](NC(=O)Cc1cc(F)cc(F)c1)C(=O)Nc1ncc(C(C)N[C@H](C(=O)OC)C(C)C)s1 (stereo partly specified)
30 nM | 0.22 nM | COC(C)(C)CCCC(C)c1cnc(NC(=O)[C@H](C)NC(=O)CCc2cc(F)cc(F)c2)s1 (stereo partly specified)
4.2 nM | 4.2 nM | CCC[C@H](NC(=O)Cc1cc(F)cc(F)c1)C(=O)Nc1ncc(C(C)NCC(C)C)s1 (stereo partly specified)
5.9 nM | 0.3 nM | CCC[C@H](NC(=O)[C@@H](O)C(C)C)C(=O)Nc1ncc(C(C)CCCC(C)(C)OC)s1 (stereo partly specified)
13 nM | 0.43 nM | CCC[C@H](NC(=O)[C@@H](O)C(C)(C)C)C(=O)Nc1ncc(C(C)CCCC(C)(C)OC)s1 (stereo partly specified)
30 nM | 12.7 nM | CCC[C@H](NC(=O)Cc1cc(F)cc(F)c1)C(=O)Nc1ncc(CN2CCOCC2)s1
1 nM | 1.2 nM | CCC[C@H](NC(=O)Cc1cc(F)cc(F)c1)C(=O)Nc1ncc(C(O)(CC)CC)s1
155 nM | 42 nM | CCC[C@H](NC(=O)Cc1cc(F)cc(F)c1)C(=O)Nc1nc(C)c(C(C)NCC)s1 (stereo partly specified)
< 34.6 nM | 0.8 nM | CCCC(CCC)c1cnc(NC(=O)[C@H](CCC)NC(=O)Cc2cc(F)cc(F)c2)s1
13.6 nM | 0.08 nM | CC[C@H](NC(=O)CCc1cc(F)cc(F)c1)C(=O)Nc1ncc(C(C)CCCC(C)(C)OC)s1 (stereo partly specified)
2.6 nM | 1.2 nM | CCC[C@H](NC(=O)Cc1cc(F)cc(F)c1)C(=O)Nc1ncc(C(C)NCCC(C)C)s1 (stereo partly specified)
26.3 nM | 2.2 nM | CCC[C@H](NC(=O)Cc1cc(F)cc(F)c1)C(=O)Nc1ncc(C(CC)CC)s1
94.9 nM | 37.3 nM | CCC[C@H](NC(=O)[C@@H](O)C(C)(C)C)C(=O)Nc1ncc(C(C)(C)O)s1
51.8 nM | 50.5 nM | CCC[C@H](NC(=O)Cc1cc(F)cc(F)c1)C(=O)Nc1nc(C)c(C(C)NC)s1 (stereo partly specified)
6 nM | 0.05 nM | CCC[C@H](NC(=O)CCc1cc(F)cc(F)c1)C(=O)Nc1ncc(C(C)CCCC(C)(C)O)s1 (stereo partly specified)
141 nM | 183 nM | CCC[C@H](NC(=O)[C@H](O)c1ccccc1)C(=O)Nc1ncc(C(O)(CC)CC)s1
200 nM | 93 nM | CCC[C@H](NC(=O)Cc1cc(F)cc(F)c1)C(=O)Nc1ncc(CN)s1
30 nM | 5.1 nM | CCC[C@H](NC(=O)Cc1cc(F)cc(F)c1)C(=O)Nc1ncc(C(C)C)s1
30 nM | 12.9 nM | CCC[C@H](NC(=O)Cc1cc(F)cc(F)c1)C(=O)Nc1nc(C)c(CC)s1
10 nM | 0.11 nM | CCC[C@H](NC(=O)[C@@H](O)C(C)(C)C)C(=O)Nc1ncc([C@@H](C)CCCC(C)(C)OC)s1
28.3 nM | 39.7 nM | CCC[C@H](NC(=O)Cc1cc(F)cc(F)c1)C(=O)Nc1nc(C)c(C(C)N(C)C)s1 (stereo partly specified)
2.7 nM | 1.2 nM | CCC[C@H](NC(=O)Cc1cc(F)cc(F)c1)C(=O)Nc1ncc(C(C)NCCC(C)(C)C)s1 (stereo partly specified)
5 nM | 2 nM | CCC[C@H](NC(=O)Cc1cc(F)cc(F)c1)C(=O)Nc1nc(C)c(C(C)NCCC(C)C)s1 (stereo partly specified)
10 nM | 4.5 nM | CCC[C@H](NC(=O)Cc1cc(F)cc(F)c1)C(=O)Nc1nc(C)c(C(C)NCC(F)(F)F)s1 (stereo partly specified)
3.8 nM | 2.4 nM | CCC[C@H](NC(=O)Cc1cc(F)cc(F)c1)C(=O)Nc1ncc(C(C)N2CCOCC2)s1 (stereo partly specified)
45.1 nM | 20.1 nM | CCC[C@H](NC(=O)[C@@H](O)C(C)(C)C)C(=O)Nc1ncc(C(C)C)s1

IC50 (Gamma-secretase [1]) | IC50 (Gamma-secretase [2]) | Structure (SMILES)
30 nM | 12.7 nM | CCCCN(CC)Cc1cnc(NC(=O)[C@H](CCC)NC(=O)Cc2cc(F)cc(F)c2)s1
134 nM | 231 nM | CCC[C@H](NC(=O)Cc1cc(F)cc(F)c1)C(=O)Nc1ncc(C(C)NCC(C)(C)C)s1 (stereo partly specified)
10 nM | 4.8 nM | CCC[C@H](NC(=O)Cc1cc(F)cc(F)c1)C(=O)Nc1nc(C)c(C(C)NCC(C)C)s1 (stereo in doubt; 34)
42.4 nM | 29.8 nM | CCC[C@H](NC(=O)Cc1cc(F)cc(F)c1)C(=O)Nc1ncc(C(C)NC(C)C)s1 (stereo partly specified)
9.9 nM | 1.14 nM | CCC[C@H](NC(=O)[C@@H](O)C(C)(C)C)C(=O)Nc1ncc([C@H](C)CCCC(C)(C)OC)s1
9 nM | 0.3 nM | CCC[C@H](NC(=O)[C@@H](O)C(C)C)C(=O)Nc1ncc([C@@H](C)CCCC(C)(C)OC)s1
727 nM | 81.5 nM | CC[C@H](NC(=O)CCc1cc(F)cc(F)c1)C(=O)Nc1ncc([C@H](C)CCCC(C)(C)OC)s1
64.8 nM | 1.6 nM | CCC[C@H](NC(=O)Cc1cc(F)cc(F)c1)C(=O)Nc1ncc(C(C)CC(C)(C)C)s1 (stereo partly specified)
10 nM | 10.6 nM | CCC[C@H](NC(=O)Cc1cc(F)cc(F)c1)C(=O)Nc1ncc(C(C)N2CCCC2)s1 (stereo partly specified)
6.2 nM | 0.3 nM | CCC[C@H](NC(=O)[C@@H](O)c1cc(F)cc(F)c1)C(=O)Nc1ncc(C(CC)CC)s1
20 nM | 27.7 nM | CCC[C@H](NC(=O)Cc1cc(F)cc(F)c1)C(=O)Nc1nc(C)c(C(C)=O)s1
3.1 nM | 2.5 nM | CCC[C@H](NC(=O)Cc1cc(F)cc(F)c1)C(=O)Nc1nc(C)c(C(C)NCC(C)C)s1 (stereo in doubt; 34a)
7.4 nM | 0.22 nM | CCC[C@H](NC(=O)[C@@H](O)C(C)(C)C)C(=O)Nc1ncc(C(C)CCCC(C)(C)O)s1 (stereo partly specified)
7.1 nM | 3.7 nM | CCCCNC(C)c1sc(NC(=O)[C@H](CCC)NC(=O)Cc2cc(F)cc(F)c2)nc1C (stereo partly specified)
3 nM | 1.4 nM | CCC[C@H](NC(=O)Cc1cc(F)cc(F)c1)C(=O)Nc1ncc(C(C)NCc2ccccc2)s1 (stereo partly specified)
141 nM | 94.1 nM | CCC[C@H](NC(=O)Cc1cc(F)cc(F)c1)C(=O)Nc1nc(C)c(C)s1
28.3 nM | 26.1 nM | CCC[C@H](NC(=O)Cc1cc(F)cc(F)c1)C(=O)Nc1nc(C)c(C(C)N2CCN(C)CC2)s1 (stereo partly specified)
2.8 nM | 2.2 nM | CCC[C@H](NC(=O)[C@@H](O)c1ccccc1)C(=O)Nc1ncc(C(O)(CC)CC)s1
33 nM | 31.6 nM | CCC[C@H](NC(=O)Cc1cc(F)cc(F)c1)C(=O)Nc1nc(C)c(C(C)NCC(C)C)s1 (stereo in doubt; 34b)
10 nM | 0.14 nM | CCC[C@H](NC(=O)CCc1cc(F)cc(F)c1)C(=O)Nc1ncc(C(C)CCCC(C)(C)OC)s1 (stereo partly specified)
6 nM | 2 nM | CCCCNC(C)c1cnc(NC(=O)[C@H](CCC)NC(=O)Cc2cc(F)cc(F)c2)s1 (stereo partly specified)
30 nM | 0.1 nM | CC[C@H](NC(=O)CCc1cc(F)cc(F)c1)C(=O)Nc1ncc([C@@H](C)CCCC(C)(C)OC)s1
15.9 nM | 10.1 nM | CCCNC(C)c1cnc(NC(=O)[C@H](CCC)NC(=O)Cc2cc(F)cc(F)c2)s1 (stereo partly specified)
63.2 nM | 104 nM | CCC[C@H](NC(=O)Cc1cc(F)cc(F)c1)C(=O)Nc1ncc(CNCC)s1
116 nM | 16.8 nM | CCC[C@H](NC(=O)C(=O)C(C)(C)C)C(=O)Nc1ncc(C(C)C)s1
5.9 nM | 2 nM | CCC[C@H](NC(=O)Cc1cc(F)cc(F)c1)C(=O)Nc1nc(C)c(C(C)NCCC(C)(C)C)s1 (stereo partly specified)

Reference: ChEMBL document CHEMBL1137444, “Thiazole-diamides as potent gamma-secretase inhibitors” (Bioorg Med Chem Lett, 2007)
